bCat nuc transl = alters nuclear translocation of beta-catenin in HeLa cells. immunofluorescence imaging. nuclear translocation activity, % at 5 µM. 190,000 tested, 0.3% active;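 active = nuclear translocation activity above 50% at 5 µM, with a well cell count of 50 or more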;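 note: per-cell ratio of nuclear to cytoplasmic median beta-catenin stain intensity; plate controls were DMSO negative control for no effect and GSK-3 inhibitor IX positive control for full effect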
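System: Human HeLa cells, endogenous beta-catenin | Compound dosing: 5 µM primary, 0.02–20 µM confirmation | Timing: 24 h compound exposure at 37°C, 5% CO2 | Measured by: Fluorescence imaging of beta-catenin antibody stain plus DAPI | Read-out basis: % activation of per-cell nuclear versus cytoplasmic median beta-catenin signal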
MT stabilizer = microtubule stabilization, imaging screen; 200,000 tested, 0.83% active; AID 2205; HeLa tubulin immunostaining HCS, 24 h; share of cells brighter than vehicle mean+2SD; % tubulin-high responders, % at 10 µM;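 active = plate Z-score above 3 for both tubulin-high and condensed-nucleus cell shares, with cell loss under 80%, at 10 µM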;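 note: anti alpha tubulin signal scored within the nucleus-defined area of each cell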
Pf gametocyte = P. falciparum stage V gametocyte viability inhibition; P. falciparum stage V gametocytes, ATP luminescence, 24 h; inhibition, % at 10.9 µM; 150,000 tested, 0.065% active;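 active = inhibition above the mean plus 3 SD of compounds within the control limits, set per campaign, cut at about 38% in these data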;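 note: 0% = DMSO wells and 100% = medium only without gametocytes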
Cl transport mod = modulators of human KCC2 chloride dependent transport; 190,000 tested, 2.2% active; KCC2 cells, thallium flux FluoZin-2 fluorescence; Q9H2X9; B-score of Tl+ flux slope (higher = more flux/activation; lower = inhibition) at 10 µM;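 active = thallium flux slope and its plate-corrected score both differing from the plate sample mean at a set confidence after two filtering rounds, in either direction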;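 note: slope of fluorescence scaled to starting intensity during 10 to 20 s after thallium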
Target sequence (Q9H2X9 whole entry, looked up): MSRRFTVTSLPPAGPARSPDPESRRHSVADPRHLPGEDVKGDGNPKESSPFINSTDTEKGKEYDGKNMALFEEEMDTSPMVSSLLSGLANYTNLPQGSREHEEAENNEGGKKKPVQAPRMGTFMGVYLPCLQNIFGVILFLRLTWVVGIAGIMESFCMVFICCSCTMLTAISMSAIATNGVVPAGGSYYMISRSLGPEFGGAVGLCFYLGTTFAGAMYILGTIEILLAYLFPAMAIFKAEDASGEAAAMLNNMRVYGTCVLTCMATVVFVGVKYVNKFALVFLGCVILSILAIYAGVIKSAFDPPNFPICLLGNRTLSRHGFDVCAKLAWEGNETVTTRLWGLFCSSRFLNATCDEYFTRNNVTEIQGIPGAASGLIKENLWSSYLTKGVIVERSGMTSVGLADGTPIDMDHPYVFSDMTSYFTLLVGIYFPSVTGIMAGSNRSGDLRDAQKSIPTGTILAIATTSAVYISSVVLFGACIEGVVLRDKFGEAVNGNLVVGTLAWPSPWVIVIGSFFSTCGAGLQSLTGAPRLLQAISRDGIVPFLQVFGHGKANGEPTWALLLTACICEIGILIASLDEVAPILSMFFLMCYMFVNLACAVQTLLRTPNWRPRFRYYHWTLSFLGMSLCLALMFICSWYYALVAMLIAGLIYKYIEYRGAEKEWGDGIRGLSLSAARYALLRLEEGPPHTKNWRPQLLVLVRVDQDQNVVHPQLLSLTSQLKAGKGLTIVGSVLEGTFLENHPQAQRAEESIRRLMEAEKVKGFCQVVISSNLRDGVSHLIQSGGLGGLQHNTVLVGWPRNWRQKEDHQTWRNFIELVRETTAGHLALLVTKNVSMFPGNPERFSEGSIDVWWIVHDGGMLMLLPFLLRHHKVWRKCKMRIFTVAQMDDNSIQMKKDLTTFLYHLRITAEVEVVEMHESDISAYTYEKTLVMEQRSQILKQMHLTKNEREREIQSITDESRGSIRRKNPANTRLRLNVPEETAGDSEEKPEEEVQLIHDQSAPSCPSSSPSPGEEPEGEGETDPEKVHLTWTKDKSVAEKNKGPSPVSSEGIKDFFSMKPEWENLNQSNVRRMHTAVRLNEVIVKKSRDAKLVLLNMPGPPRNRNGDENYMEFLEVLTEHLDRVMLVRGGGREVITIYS
WT yeast gro inh = growth inhibition of WT yeast, mitochondrial fusion screen | mitochondrial fusion phenotypic screen, WT strain | AID 1362 | 190,000 tested, 2.1% active | inhibition, % at 10 µM; in the data active = inhibition above about 58%; tested in S. cerevisiae
An asterisk follows results filed as active; i = inactive; / = no result given. In the library only some 4% were active in any assay of this set; here they are far more common.

SMILES	bCat nuc transl	MT stabilizer	Pf gametocyte	Cl transport mod	WT yeast gro inh
Cc1cccc(NC(=O)Nc2cccc(C)n2)n1	-4	8	20	-0.85	-9
Nc1ccc(N=Nc2ccccc2)c(N)n1	/	2	/	-0.47	8
c1ccc(CSc2ncn[nH]2)nc1	0	4	-9	-0.2	-4
COCCN(C(=O)c1snc(C(N)=O)c1N)C(C(=O)NC1CCCCC1)c1ccc(OC)c(OC)c1 (stereo unspecified)	/	/	-12	/	/
COc1ccc([C@H]2CC(=O)C=C(c3ccc4c(c3)sc3ccccc34)C2)cc1	/	/	14	/	/
COc1ccc(OC)c(NC(=O)CSc2nc3ccccc3c3nc4ccccc4n23)c1	-1	5	/	-1.3	-4
Cc1ccccc1OCC(=O)OC(C(=O)c1ccccc1)c1ccccc1 (stereo unspecified)	/	2	/	-0.79	8
Cc1ccc(C)c(NC(=O)CCC(=O)NNC(=S)Nc2ccccc2)c1	-4	6	/	-0.076	-8
Cc1ccc2c(CC(=O)NCc3ccco3)coc2c1C	114*	41*	/	/	-6
CCC(NS(=O)(=O)c1c(C)[nH]c(=O)[nH]c1=O)C12CC3CC(CC(C3)C1)C2 (stereo unspecified)	-1	2	/	0.056	64*
CCOc1ccccc1C1CC(=O)Nc2cc(C)c(C)cc21 (stereo unspecified)	/	/	-6	/	/
O=C(N/N=C\c1ccncc1)c1ccccc1O	0	3	/	0.088	-1
Cc1cccc(NC(=S)N(C)Cc2cn(C)c3ccccc23)c1	0	3	-27	-0.9	72*
CCCCNC(=O)C1=C(N)C(C(=O)Nc2ccc(C)c(S(=O)(=O)N3CCCCC3)c2)SC1=Nc1ccc(C)cc1C (stereo unspecified)	2	2	-22	-0.0041	60*
O=C(N/N=C/C=C/c1ccccc1)c1n[nH]c2c1CCC2	176*	25*	/	0.48	20
COc1cccc(/C=C/C(=O)c2ccc(NC3=NCCCS3)cc2)c1	10	16*	5	-0.07	28
CCOC(=O)c1c(C)[nH]c(C(=O)N/N=C\c2ccccc2Cl)c1C	49	23*	/	0.64	1
O=C(Nc1ccccc1C(=O)O)c1cccc(NC(=O)c2ccc(Br)o2)c1	-2	4	/	-3.2*	-6
Cc1ccccc1Nc1cc2ccccc2c(=O)[nH]1	/	1	/	-0.91	66*
N#C/C(=C\Nc1ccccc1O)c1nc2ccccc2o1	8	3	-16	0.026	63*
COC(=O)C1=NN(C(=O)c2ccc(Cl)cc2)C(O)(c2ccccc2)C1 (stereo unspecified)	-2	4	/	17*	12
Cc1noc(C)c1CSc1nc2ccccc2c(=O)n1-c1ccc(Cl)cc1	/	40*	-5	/	-7
CCOC(=O)c1c(C)c(C(=O)Nc2ccc3c(c2)OCCO3)c(C)n1CC	0	31*	2	/	-10
O=C(CC1CC2CCC1C2)Nc1nc(-c2ccccn2)cs1 (stereo unspecified)	2	10	12	-0.19	74*
[O-][n+]1c2ccccc2cc2ccccc21	/	/	-39	/	/
SMILES	bCat nuc transl	MT stabilizer	Pf gametocyte	Cl transport mod	WT yeast gro inh
O=C1C2C3C=CC(C3)C2C(=O)N1CCN1CCN(Cc2ccc([N+](=O)[O-])cc2)CC1 (stereo unspecified)	2	2	-25	-2.8	3
COc1ccccc1N1CCN(C(=O)c2ccc(CN3CCOCC3)cc2)CC1	-2	3	/	-0.075	-12
Cc1cc(O)c(NC(=S)NC(=O)c2ccc(-c3ccc(Cl)cc3)o2)cc1C	-1	4	1	/	77*
O=C(Cc1c(O)c2ccccc2[nH]c1=O)NCc1ccccc1F	-2	4	0	0.18	60*
CCOc1ccccc1C(=O)Nc1cc(OC)ccc1OC	-3	5	/	/	63*
O=C(COC(=O)CCCN=C1NS(=O)(=O)c2ccccc21)NC(=O)NC1CCCC1	-2	1	20	-0.59	6
COc1ccc(C(=O)CSc2nc3c(c(=O)n(C)c(=O)n3C)n2C)cc1	0	3	/	-0.42	6
CCCCN1C2=C(C(=O)CCC2)C(c2ccc(Cl)c(Cl)c2)C2=C1c1ccccc1C2=O (stereo unspecified)	1	4	/	/	67*
O=C(NC(=S)Nc1ccccc1F)c1ccc(Br)o1	-3	2	2	i	8
COc1ccc(/C=N/n2c(SC)nnc2-c2ccccc2)c(OC)c1OC	92*	11	/	/	17
CCOC(=O)C1=NN(C(=O)c2ccc(C)cc2)C(O)(c2ccc(Cl)cc2)C1 (stereo unspecified)	2	3	/	121*	28
O=C(Nc1nc2ccccc2s1)c1cnccn1	2	2	/	1.2	24
COc1ccccc1-c1cc(C(=O)NCCc2ccccc2)no1	/	21*	/	/	0
COc1ccc(C(=O)NC(=S)Nc2ccc(CN3CCOCC3)cc2)cc1	3	/	1	0.3	/
COc1ccc2[nH]c3c(c2c1)CCNC3C1CC=C(C)CC1 (stereo unspecified)	51*	9.3*	17	-0.016	-12
CCOc1ccc(NC(=O)CC(NCc2ccccn2)C(=O)O)cc1 (stereo unspecified)	0	5	/	-0.53	-3
C#CCn1cc(C=C2C(=O)c3ccccc3C2=O)c2ccccc21	-3	3	5	0.051	14
Cc1ccc(/C=N/NC(=O)C2CC(=O)N(c3ccccc3)C2)s1 (stereo unspecified)	57*	9	4	-0.018	2
CC1(C)C/C(=N\NC(=S)Nc2ccccc2F)c2cc(O)ccc2O1	-2	2	/	-0.46	8
O=C(COc1ccccc1)NNC(=S)NC(=O)c1ccc(Cl)cc1Cl	-1	4	/	22*	56
O=C(c1ccc(COc2ccc(Cl)cc2)cc1)N1CCCCC1	1	4	-4	-0.4	60*
CCNC(=O)COC(=O)c1csc2c1CCCC2	0	4	/	0.64	-12
c1ccc2c(c1)[nH]c1c(N3CCCC3)ncnc12	-4	2	-25	0.01	69*
Cc1ccc(-n2nc(C)c3c(=O)[nH]c(C(F)(F)F)nc32)cc1	/	4	/	0.0075	-16
CC12CC3CC(C)(C1)CC(C(=O)NC(=S)N1CCCCC1)(C3)C2	0	2	/	10*	77*
C/C(=N\NC(=O)c1c(Br)c(C)nn1C)c1cccc(NC(=O)c2ccccc2C)c1	0	2	-53	-2.8	0
CCc1ccc(C(C)NC(=O)/C(C#N)=C\c2cn[nH]c2-c2ccccc2)cc1 (stereo unspecified)	2	2	-12	-0.12	59*
O=C(COc1ccc(Cl)cc1Cl)NN1C(=O)C2C3C=CC(C3)C2C1=O (stereo unspecified)	1	/	20	0.87	/
COc1ccc(S(=O)(=O)N2CCOC2CNC(=O)C(=O)NCc2ccco2)cc1OC (stereo unspecified)	0	/	4	0.94	/

Screening results as filed in PubChem.
